Series [1] in a line: Stability in phosphate buffer in pH 3 at 37 degC at 500 uM. To be noted: pH 3, 500 µM. The series is classed as physicochemical. An outline of the steps:
(§1)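 Compound (500 μM) incubated at 37°C in 50 mM phosphate buffer brought to the stated pH with HCl. Monitored over 3 hours; half-life in hours.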

Series [2] is described as follows: Stability in phosphate buffer in pH 6 at 37 degC at 500 uM. Format: physicochemical. An outline of the steps: as §1
Series [3] in a line: Stability in phosphate buffer in pH 5 at 37 degC at 500 uM. The series is classed as physicochemical. To be noted: pH 5, 500 µM. An outline of the steps:
as §1

The nature of series [4]: Half life in Sprague-Dawley rat intestinal lumen in 37degC at 500 uM. Format: ADME. An outline of the steps: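 Compound incubated at 37°C in intestinal perfusate from Sprague Dawley rats. Perfusate made by passing buffered solution (pH 6.5) through an isolated intestinal segment. Sampled between 0 and 3 h, analysed by HPLC, half-life estimated.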
In series [5] the test system is KB. The experiment in a line: Cytotoxicity against human KB cells at 100 uM. The series is classed as functional, cell-based. An outline of the steps:
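KB cells grown logarithmically for two days with compound, in triplicate. Growth read by spectrophotometric quantitation of crystal violet eluted from stained cells.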

Series [6] is described as follows: (§2) Half life in rat liver in 37degC at 500 uM. Format: ADME, tissue-based. To be noted: rat liver. An outline of the steps:
(§3)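 Compound exposed at 37°C to homogenates of Caco-2 or HFF cells, or of rat liver or intestine. Samples taken at intervals from 0 to 3 h and analysed by HPLC. Half-life estimated as for the buffer stability study.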

The test system of series [7] is Human betaherpesvirus 5. The experiment in a line: Antiviral activity against HCMV Towne in HFF cells by plaque reduction assay. Format: functional, organism-based. Conditions: Human betaherpesvirus 5, Towne. An outline of the steps:
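HFF cells in 24-well dishes infected with ~100 p.f.u./cm2 HCMV Towne (plaque-purified isolate Po). After adsorption, compounds (DMSO stocks diluted in growth medium) added at 4–8 concentrations in duplicate.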
For orientation: Plaques are areas of infected cells; plaque reduction assays count them against a control.

The nature of series [8]: Stability in phosphate buffer in pH 4 at 37 degC at 500 uM. Format: physicochemical. Conditions: pH 4, 500 µM. An outline of the steps:
as §1

Series [9] in a line: (§4) Half life in rat intestine in 37degC at 500 uM. Format: ADME, tissue-based. To be noted: rat intestine. An outline of the steps:
as §3

Series [10] can be described thus: Stability in phosphate buffer in pH 7 at 37 degC at 500 uM. Format: physicochemical. An outline of the steps:
as §1

A short description of series [11]: (§5) Half life in HFF cells in 37degC at 500 uM. The series is classed as ADME, cell-based. Conditions: human, HFF cells. An outline of the steps: as §3
Series [12] is described as follows: (§6) Half life in Caco-2 cells in 37degC at 500 uM. Format: ADME, cell-based, Colon. Conditions: human, Caco-2 cells. An outline of the steps: as §3
Series [13] concerns Liver. The series is described as §2. Format: ADME, tissue-based. Conditions: in vivo, 500 µM. An outline of the steps: as §3
The nature of series [14]: AUC (0 to infinity) in rat at 0.1 mg, iv. Format: ADME, organism-based. On the set-up: dose 0.1 mg, route intravenous, time infinity. To be noted: plasma. An outline of the steps: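 Rat; reference compound dosed intravenously at 0.1 mg. Plasma AUC from zero to infinity, dose normalized.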
The test system of series [15] is Intestine. Described as §4. The series is classed as ADME, tissue-based. Conditions: in vivo, 500 µM. An outline of the steps:
as §3

The subject of series [16] is Rattus norvegicus. In words: Bioavailability in rat at 3 mg, iv. Format: ADME, organism-based. Conditions: in vivo, in the assay text read “0.1 mg” for “3 mg”. An outline of the steps: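 Rat; drug injected directly into the gastrointestinal tract at 3 mg, with a 0.1 mg intravenous reference. Prodrug AUC summed the released cyclic parent and the intact prodrug. Bioavailability = dose-normalized GI AUC ÷ IV AUC, corrected for the IV vs oral dose difference.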

For series [17], the system named is HFF. The series is described as §5. Format: ADME, cell-based. To be noted: human, hff, 500 µM. An outline of the steps: as §3
Series [18] relates to Caco-2. The series is described as §6. Conditions: human, caco-2, 500 µM. The series is classed as ADME, cell-based, Colon. An outline of the steps:
as §3

Series [19] is described as follows: Stability in phosphate buffer in pH 6.5 at 37 degC at 500 uM. The series is classed as physicochemical. An outline of the steps:
as §1

For `CC(C)C(N)C(=O)OCCOP1(=O)CO[C@@H](Cn2ccc(N)nc2=O)CO1` (some centres undefined), the Stability entry in series [1], in [3] and in series [8] was “Stable” each time. Further, the half-life at 500 µM was 960 min in [2] (phosphate buffer, pH 6); 141 min in series [4] (Sprague-Dawley, rat intestinal lumen); 3.7 min in [6]; 12.5 min in series [9]; 210 min in series [10] (phosphate buffer, pH 7); 69.9 min in series [11]. Also, the half-life at 500 µM in [12] was 20.2 min. Besides, the Activity result in series [5] was “Not toxic”. In series [7], this molecule displayed an IC50 of 680 nM.
Regarding `Nc1ccn(C[C@H]2COP(=O)(O)CO2)c(=O)n1` [CYCLIC CIDOFOVIR], the Stability result in [1] was “Stable”; in series [2] (buffer, pH 6, 500 µM) it was “Stable”; in series [3] it was “Stable”; in series [4] (in vivo, 500 µM), “Stable”; in [13] it was “Stable”; in series [8], “Stable”. Also, the Stability result in [15] is given as “Stable”; in series [10] (buffer, pH 7, 500 µM) it was “Stable”; in [17] it was “Stable”; in [18] it was “Stable”. Further, the AUC(0-inf) in series [14] was found to be 472 ng·h/mL. This molecule gave a F in series [16] of 100%.
Regarding `Nc1ccn(C[C@H]2COP(=O)(OCCOC(=O)C(N)Cc3ccccc3)CO2)c(=O)n1` (some centres undefined), the Stability entry in series [1], in series [3] and in [8] was “Stable” throughout. Further, in [19], the half-life at 500 µM is 222 min.
As to `Nc1nc2c(ncn2COC(CO)CO)c(=O)[nH]1` [GANCICLOVIR], it took 3000 nM to reach half-maximal inhibition in series [7] (IC50).

By half-life is commonly meant the time in which the quantity being followed falls by half. Lower therefore signals rapid decline. In general, IC50 refers to the midpoint of a concentration-inhibition curve. Read a low IC50 as greater potency in that assay. The term AUC(0-inf) denotes total exposure, with the tail of the curve extrapolated. Low readings indicate less exposure, high ones more exposure.
